Experimental data published in article PMC4410974 (Clinical cancer research : an official journal of the …, 2012).

Columns and labels:
[1] = tested on: p70S6 kinase phosphorylation at Thr389; assay: p70S6K phosphorylation at Thr389 in peripheral blood lymphocytes; assay type: in vivo, human
Summary of the method: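 Sirolimus-alone study only, oral weekly dosing. Blood drawn before dosing at baseline, week 1 day 2 and day 4, week 2 day 1, week 5 day 1. CD3+ cells enriched after density centrifugation, cryopreserved, then given medium or PMA (0.5 µg/ml) plus ionomycin (0.025 µg/ml), 1 hr, 37 °C. Western blot for phospho-Thr389 and total p70S6K, densitometry, cohort means, paired t-test. Indirect response model with rebound (kin, kout; baseline 100%), FOCE with interaction.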

[2] = Tumor response by RECIST 1.0; assay type: in vivo, human
[3] = Sirolimus whole blood pharmacokinetics; assay type: in vivo, human; settings: for AUC(0-inf) / Cmax / half-life / AUC / Tmax: human, whole blood, oral; for AUC: AUC [SD]; for Tmax: Tmax [SD]
Summary of the method: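 Advanced-cancer patients received oral sirolimus once weekly as 1 mg tablets. Week 1 was sirolimus alone. From week 2, ketoconazole was added: 200 mg bid on day 1, then 200 mg daily for 3 days. Whole blood was sampled predose and at 0.25, 0.5, 1, 2, 4, 8, 24 and 48 h in weeks 1–2, and predose in week 3. Analysis was noncompartmental. Cohort doses were re-estimated toward the target AUC assuming dose–AUC linearity.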

[4] = oral multiple dosing; ref [17]–[19]; cited from earlier work
[5] = indirect response model with rebound
[6] = 30 mg, sirolimus alone study, 4 hours apart (total 60 mg), N=5, mean
[7] = 30 mg, sirolimus alone study, 24 hours apart (total 60 mg), N=3, mean
[8] = 45 mg, sirolimus alone study, 24 hours apart (total 90 mg), N=2, mean

- AUC(0-inf) ([3]; 1 mg, sirolimus 1 mg, with ketoconazole, n=6): 935 ng·h/mL
- AUC(0-inf) ([3]; 1 mg, sirolimus 1 mg, without ketoconazole, n=6): 186 ng·h/mL
- Cmax ([3]; 1 mg, Cmax, sirolimus 1 mg, with ketoconazole, n=6): 25.4 ng/mL
- Cmax ([3]; 1 mg, Cmax, sirolimus 1 mg, without ketoconazole, n=6): 5.4 ng/mL
- half-life ([3]; 1 mg, T1/2, sirolimus 1 mg, without ketoconazole, n=6): 82 h
- AUC(0-inf) ([3]; 2 mg, sirolimus 2 mg, with ketoconazole, n=6): 1350 ng·h/mL
- AUC(0-inf) ([3]; 2 mg, sirolimus 2 mg, without ketoconazole, n=6): 271 ng·h/mL
- AUC(0-inf) ([3]; 3 mg, sirolimus 3 mg, with ketoconazole, n=6): 2450 ng·h/mL
- AUC(0-inf) ([3]; 3 mg, sirolimus 3 mg, without ketoconazole, n=6): 400 ng·h/mL
- Cmax ([3]; 3 mg, Cmax, sirolimus 3 mg, with ketoconazole, n=6): 49.2 ng/mL
- half-life ([3]; 3 mg, T1/2, sirolimus 3 mg, with ketoconazole, n=6): 84 h
- half-life ([3]; 3 mg, T1/2, sirolimus 3 mg, without ketoconazole, n=6): 35 h
- AUC(0-inf) ([3]; 4 mg, sirolimus 4 mg, with ketoconazole, n=6): 2900 ng·h/mL
- AUC(0-inf) ([3]; 4 mg, sirolimus 4 mg, without ketoconazole, n=6): 456 ng·h/mL
- Cmax ([3]; 4 mg, Cmax, sirolimus 4 mg, with ketoconazole, n=6): 66.8 ng/mL
- Cmax ([3]; 4 mg, Cmax, sirolimus 4 mg, without ketoconazole, n=6): 21.3 ng/mL
- half-life ([3]; 4 mg, T1/2, sirolimus 4 mg, without ketoconazole, n=6): 36 h
- AUC(0-inf) ([3]; 5 mg, sirolimus 5 mg, with ketoconazole, n=6): 3140 ng·h/mL
- AUC(0-inf) ([3]; 5 mg, sirolimus 5 mg, without ketoconazole, n=6): 676 ng·h/mL
- Cmax ([3]; 5 mg, Cmax, sirolimus 5 mg, with ketoconazole, n=6): 71.2 ng/mL
- Cmax ([3]; 5 mg, Cmax, sirolimus 5 mg, without ketoconazole, n=6): 25.8 ng/mL
- half-life ([3]; 5 mg, T1/2, sirolimus 5 mg, with ketoconazole, n=6): 57 h
- half-life ([3]; 5 mg, T1/2, sirolimus 5 mg, without ketoconazole, n=6): 35 h
- AUC(0-inf) ([3]; 6 mg, sirolimus 6 mg, with ketoconazole, n=3): 2620 ng·h/mL
- AUC(0-inf) ([3]; 6 mg, sirolimus 6 mg, without ketoconazole, n=3): 510 ng·h/mL
- Cmax ([3]; 6 mg, Cmax, sirolimus 6 mg, with ketoconazole, n=3): 74.6 ng/mL
- Cmax ([3]; 6 mg, Cmax, sirolimus 6 mg, without ketoconazole, n=3): 15 ng/mL
- half-life ([3]; 6 mg, T1/2, sirolimus 6 mg, without ketoconazole, n=3): 78 h
- AUC(0-inf) ([3]; 8 mg, sirolimus 8 mg, with ketoconazole, n=1): 1620 ng·h/mL
- AUC(0-inf) ([3]; 8 mg, sirolimus 8 mg, without ketoconazole, n=1): 420 ng·h/mL
- Cmax ([3]; 8 mg, Cmax, sirolimus 8 mg, with ketoconazole, n=1): 85.2 ng/mL
- Cmax ([3]; 8 mg, Cmax, sirolimus 8 mg, without ketoconazole, n=1): 25.2 ng/mL
- half-life ([3]; 8 mg, T1/2, sirolimus 8 mg, with ketoconazole, n=1): 34 h
- half-life ([3]; 8 mg, T1/2, sirolimus 8 mg, without ketoconazole, n=1): 18 h
- AUC(0-inf) ([3]; 16 mg, sirolimus 16 mg, with ketoconazole, n=2): 5010 ng·h/mL
- Cmax ([3]; 16 mg, Cmax, sirolimus 16 mg, with ketoconazole, n=2): 123 ng/mL
- half-life ([3]; 16 mg, T1/2, sirolimus 16 mg, with ketoconazole, n=2): 32 h
- AUC [3, 6]: 2050 ng·h/mL
- AUC [3, 7]: 3680 ng·h/mL
- Cmax ([3]; 30 mg, Cmax [SD], sirolimus alone study, 4 hours apart (total 60 mg), N=5, mean): 32.9 ng/mL
- Cmax ([3]; 30 mg, Cmax [SD], sirolimus alone study, 24 hours apart (total 60 mg), N=3, mean): 83.9 ng/mL
- Tmax [3, 6]: 2.2 h
- Tmax [3, 7]: 2.3 h
- AUC [3, 8]: 3360 ng·h/mL
- Cmax ([3]; 45 mg, Cmax [SD], sirolimus alone study, 24 hours apart (total 90 mg), N=2, mean): 42.8 ng/mL
- Tmax [3, 8]: 2.1 h
- CL/F ([3]; sirolimus 1 mg, with ketoconazole, n=6): 1.2 L/h
- CL/F ([3]; sirolimus 1 mg, without ketoconazole, n=6): 10.3 L/h
- CL/F ([3]; sirolimus 2 mg, with ketoconazole, n=6): 1.8 L/h
- CL/F ([3]; sirolimus 2 mg, without ketoconazole, n=6): 9.5 L/h
- CL/F ([3]; sirolimus 3 mg, with ketoconazole, n=6): 1.6 L/h
- CL/F ([3]; sirolimus 3 mg, without ketoconazole, n=6): 8.0 L/h
- CL/F ([3]; sirolimus 4 mg, with ketoconazole, n=6): 2.1 L/h
- CL/F ([3]; sirolimus 4 mg, without ketoconazole, n=6): 10.0 L/h
- CL/F ([3]; sirolimus 5 mg, with ketoconazole, n=6): 2.8 L/h
- CL/F ([3]; sirolimus 5 mg, without ketoconazole, n=6): 9.0 L/h
- CL/F ([3]; sirolimus 6 mg, with ketoconazole, n=3): 2.6 L/h
- CL/F ([3]; sirolimus 6 mg, without ketoconazole, n=3): 15.6 L/h
- CL/F ([3]; sirolimus 8 mg, with ketoconazole, n=1): 4.9 L/h
- CL/F ([3]; sirolimus 8 mg, without ketoconazole, n=1): 19.1 L/h
- CL/F ([3]; sirolimus 15 mg, with grapefruit juice, n=5): 5.9 L/h
- CL/F ([3]; sirolimus 15 mg, without grapefruit juice, n=5): 20.5 L/h
- CL/F ([3]; sirolimus 16 mg, with ketoconazole, n=2): 3.2 L/h
- CL/F ([3]; sirolimus 16 mg, without ketoconazole, n=2): 11.2 L/h
- CL/F ([3]; sirolimus 20 mg, with grapefruit juice, n=5): 11.5 L/h
- CL/F ([3]; sirolimus 20 mg, without grapefruit juice, n=5): 36.9 L/h
- CL/F ([3]; sirolimus 25 mg, with grapefruit juice, n=4): 9.2 L/h
- CL/F ([3]; sirolimus 25 mg, without grapefruit juice, n=4): 32.6 L/h
- CL/F ([3]; sirolimus 30 mg, with grapefruit juice, n=5): 12.6 L/h
- CL/F ([3]; sirolimus 30 mg, without grapefruit juice, n=5): 18.7 L/h
- CL/F ([3]; sirolimus 35 mg, with grapefruit juice, n=8): 12.8 L/h
- CL/F ([3]; sirolimus 35 mg, without grapefruit juice, n=8): 29.4 L/h
- CL/F [SD] ([3]; sirolimus alone study, 30 mg, 4 hours apart (total 60 mg), N=5, mean): 19.786 [15.2] l/h
- CL/F [SD] ([3]; sirolimus alone study, 30 mg, 24 hours apart (total 60 mg), N=3, mean): 17.087 [2.90] l/h
- CL/F [SD] ([3]; sirolimus alone study, 45 mg, 24 hours apart (total 90 mg), N=2, mean): 26.842 [1.1] l/h
- CL/F [SD] ([3]; sirolimus alone study, dose cohort 10 mg, N=6, mean): 16.922 [6.08] l/h
- CL/F [SD] ([3]; sirolimus alone study, dose cohort 20 mg, N=7, mean): 18.736 [11.0] l/h
- CL/F [SD] ([3]; sirolimus alone study, dose cohort 30 mg, N=6, mean): 16.148 [10.4] l/h
- CL/F [SD] ([3]; sirolimus alone study, dose cohort 60 mg, N=8, mean): 19.588 [13.6] l/h
- Sirolimus dose at which target AUC of 3810 ng-hr/ml was achieved/observed ([3]; sirolimus plus grapefruit juice study): 25 mg
- Sirolimus dose at which target AUC of 3810 ng-hr/ml was achieved ([3]; sirolimus plus ketoconazole study): 16 mg
SMILES: CO[C@H]1C[C@@H]2CC[C@@H](C)[C@@](O)(O2)C(=O)C(=O)N2CCCC[C@H]2C(=O)O[C@H]([C@H](C)C[C@@H]2CC[C@@H](O)[C@H](OC)C2)CC(=O)[C@H](C)/C=C(\C)[C@@H](O)[C@@H](OC)C(=O)[C@H](C)C[C@H](C)/C=C/C=C/C=C/1C [Sirolimus]
- phospho-p70S6K activity ([1]; 10 mg weekly dose, 1 week after the initial dose (data not shown)): suppressed
- phospho-p70S6K in peripheral T cells ([1]; 48 hours after administration, all dose levels, sirolimus alone study, p = 0.006): inhibition
- kout (first-order rate constant for loss of phospho-p70S6K), typical value [1, 5]: 0.05
- krebound, typical value [1, 5]: 11.3 mL/ng
- kin (zero-order rate constant for gain of phospho-p70S6K), typical value ([1]; indirect response model with rebound, baseline phosphorylation 100%): 5.5
- Rebound effect on phospho-p70S6K (levels exceeded baseline at later time points), subjects ([1]; sirolimus alone study): six out of twelve
- Partial response ([2]; collective studies, patient with epithelioid hemangioendothelioma with hepatic metastases): One partial response
- Stable disease, number of subjects ([2]; per study): 16
- Stable disease, percent of subjects ([2]; per study): 40%
- volume of distribution [4]: 12 L/kg
